High-throughput results (PubChem BioAssay)
SF-1 act: activators of human nuclear receptor SF-1. CHO-K1 Gal4-SF-1 LBD luciferase reporter; % increase over DMSO SF-1-specific signal. Q13285. hit rate 1.9% among 65,000. AID 522. activation, % at 10 µM;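 active means activation above the mean activation of all tested compounds plus 3 SD, cut at about 50% in these data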
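Test system: transient Gal4-SF-1 LBD reporter, CHO-K1; Amount: 4,000 CHO-K1 cells per well; Doses: 10 µM only; Timing: compound exposure 20 h at 37 °C; Signal: luciferase light emission; Read-out basis: percent activation relative to DMSO median and mock-transfected background; Control set: DMSO negative control and −SF1 background wells; Replicates: one test per compound.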
S1P1 ag pot: agonists and agonism potentiators of human S1P1 receptor; P21453; activation, % at 9.5 µM; S1P1 CRE-bla cells, forskolin, beta-lactamase FRET, potentiator mode; S1P1 agonist co-added at EC20, 2 nM; 100% = saturating reference agonist, 0% = basal; hit rate 0.57% among 56,000;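 active means activation above a cutoff set at the mean activation of all tested compounds plus 3 SD, cut at about 54% in these data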;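 further: forskolin at 4 µM as EC80 and the EC20 agonist is SEW2871; 100% = SEW2871 at its EC100 plus forskolin at EC80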
M1 antag: antagonists of rat M1 muscarinic receptor; hit rate 3.4% among 64,000; CHO-M1 cells, Fluo-4 calcium, ACh EC80 antagonist mode; stronger effect = lower value; B-score at 10 µM; P08482;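 active means calcium fluorescence response, raw or row-and-column corrected B-score, differing from the plate sample mean either way at a set confidence level, mostly lower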
S1P3 ag: S1P3 (human) receptor agonism; hit rate 0.1% among 60,000; S1P3 NFAT-BLA reporter cells, FRET ratio; relative to 1 µM S1P, basal subtracted; activation, % at 4.5 µM;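 active means activation above the screen-wide mean plus 3 SD, cut at about 4.5% in these data, passing the limit was not always enough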
Target sequence (Q99500 whole entry, looked up): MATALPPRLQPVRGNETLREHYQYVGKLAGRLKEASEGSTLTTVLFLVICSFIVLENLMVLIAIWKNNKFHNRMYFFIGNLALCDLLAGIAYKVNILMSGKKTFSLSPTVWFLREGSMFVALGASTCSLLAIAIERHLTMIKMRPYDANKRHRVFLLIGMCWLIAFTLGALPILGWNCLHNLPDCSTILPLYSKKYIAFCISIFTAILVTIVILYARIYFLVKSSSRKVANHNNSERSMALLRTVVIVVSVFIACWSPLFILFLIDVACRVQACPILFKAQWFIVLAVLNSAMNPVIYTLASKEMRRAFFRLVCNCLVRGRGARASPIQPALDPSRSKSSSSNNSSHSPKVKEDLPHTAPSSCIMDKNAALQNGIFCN
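Assay system: stable CHO line with human S1P3, Gα16, NFAT-BLA reporter; Detection: FRET β-lactamase substrate fluorescence, excitation 405 nm, 460/535 nm emission ratio, background-subtracted; Read-out: percent activation versus median 1 µM S1P response, basal-subtracted, per plate; Incubation: cells plated overnight, compound 4 h 37 °C, substrate 2 h RT.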
M1 ag: activates the M1 muscarinic receptor; CHO-M1 cells, Fluo-4 calcium fluorescence, agonist mode; stronger effect = higher value; B-score at 10 µM; hit rate 3% among 64,000;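 active means fluorescence rise, raw or as B-score row- and column-corrected plate score, outside the 99.7% band of its plate's samples, either direction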
RORA act: activates the human nuclear receptor RORA. CHO-K1 Gal4-RORA LBD luciferase reporter, luminescence; percent increase over mock-subtracted basal signal. activation, % at 10 µM. hit rate 1.5% among 65,000. AID 560;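 active means activation above the mean of all tested compounds plus 3 SD, cut at about 49% in these data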;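 further: 0% = DMSO-treated RORA cells and 100% = added signal equal to DMSO minus mock-transfected cells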
M1 agonist conf: rat M1 muscarinic agonism, confirmation. shares compounds with M1 ag. CHO-M1 cells, Fluo-4 calcium fluorescence, agonist mode; actives lie on both sides. fluorescence change (max-min) at 10 µM. hit rate 19% among 1,700. AID 1488;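 active means fluorescence change differs from the solvent-only DMSO control mean at a set confidence level in both duplicate runs; inconclusive means differs from solvent-only control mean in just one of two runs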;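 further: an EC20 dose of acetylcholine follows compound addition during the same imaging run; raw fluorescence intensity difference in instrument units with no normalization to controls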
M4 agonist ctr: activates rat M4 receptor in counter-screen for M1 agonists. shares compounds with M1 ag. CHO M4/Gqi5 cells, Fluo-4 calcium fluorescence, agonist mode; actives lie on both sides. fluorescence change (max-min) at 10 µM. hit rate 9% among 1,700;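 active means fluorescence change differing from the plate's solvent-only control wells at 99.7% confidence in both duplicates, whether higher or lower; inconclusive means differs from solvent controls in only one of two duplicates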
The depositor's hits bear a star. Rows were chosen to be rich in hits. Some 8.8% of all compounds tested hit in one or more screens of this group.

How did Cc1cccc(NC(=O)Nc2cccc(C#N)c2)n1 do in these assays?
SF-1 act: 2; S1P1 ag pot: -31; M1 antag: 0.0088; S1P3 ag: -1; M1 ag: -0.11; RORA act: 8

Results for CCOC(=O)N1CCC(NC(=O)c2cccc3c2C(=O)N(c2ccc(OC)cc2)C3)CC1 ?
SF-1 act: 12; S1P1 ag pot: -40; M1 antag: 0.11; S1P3 ag: 0; M1 ag: 2.5*; RORA act: 9; M1 agonist conf: inconclusive; M4 agonist ctr: -82

How did Cc1ccc(OCC(=O)Nc2ccc(N(C)C)cc2)cc1 do in these assays?
SF-1 act: 4; S1P1 ag pot: -15; M1 antag: -0.35; S1P3 ag: 0; M1 ag: -1.6; RORA act: 0

What do the screens show for `CCCCOCCCNC(=O)c1c(-c2ccccc2)noc1C`?
SF-1 act: -8; S1P1 ag pot: -7; M1 antag: 0.14; S1P3 ag: -1; M1 ag: -0.53; RORA act: -19

Results for CN(C)c1nc(OCC(=O)NC(C)(C)C)nc(N(C)C)n1 ?
SF-1 act: 1; S1P1 ag pot: -5; M1 antag: 0.88; S1P3 ag: -1; M1 ag: 0.15; RORA act: -1

Results for COc1ccc(S(=O)(=O)Nc2cc(C)c(O)cc2C(C)C)cc1 ?
SF-1 act: -6; S1P1 ag pot: 21; M1 antag: 0.35; S1P3 ag: -1; M1 ag: 4.7*; RORA act: -3; M1 agonist conf: -11; M4 agonist ctr: -48

What do the screens show for `COc1ccccc1NC(=O)CN1CCC(n2c(C)nc3cc(F)ccc32)CC1`?
SF-1 act: 14; S1P1 ag pot: -38; M1 antag: -0.09; S1P3 ag: 1; M1 ag: -2.6*; RORA act: 13; M1 agonist conf: inconclusive; M4 agonist ctr: -58

How did CCCc1c(CC)c(=N)c2ccccc2n1C do in these assays?
SF-1 act: -6; S1P1 ag pot: 2; M1 antag: -0.32; S1P3 ag: -2; M1 ag: -0.17; RORA act: 8

Results for CCCCOc1ccc(-c2nnc(-c3ccncc3)o2)cc1 ?
SF-1 act: 39; S1P1 ag pot: 46; M1 antag: -0.49; S1P3 ag: -1; M1 ag: 2.7*; RORA act: 59*; M1 agonist conf: -18; M4 agonist ctr: inconclusive

How did COc1cc2nc(NC(=O)c3ccccc3)[nH]c(=O)c2cc1OC do in these assays?
SF-1 act: 6; M1 antag: -0.49; M1 ag: 0.67; RORA act: 2

What do the screens show for `COc1ccc(OC)c(C(c2nnnn2C2CCCC2)N2CCN(c3ccccc3)CC2)c1` (stereo not given)?
SF-1 act: -10; S1P1 ag pot: 11; M1 antag: -0.086; S1P3 ag: 0; M1 ag: -1.7*; RORA act: -28; M1 agonist conf: -16; M4 agonist ctr: -51

How did COc1ccccc1N1CCN(C(=O)CSc2nc(-c3ccco3)cc(C(F)(F)F)n2)CC1 do in these assays?
SF-1 act: 1; S1P1 ag pot: 9; M1 antag: -0.19; S1P3 ag: -1; M1 ag: 7.5*; RORA act: -11; M1 agonist conf: -9.7; M4 agonist ctr: -11

What do the screens show for `O=C1CC(c2ccco2)CC(O)=C1C=NCCN1CCNCC1` (stereo not given)?
SF-1 act: -18; S1P1 ag pot: -2; M1 antag: -0.7; S1P3 ag: 0; M1 ag: -0.93; RORA act: -4

Results for O=C(c1cc(-c2ccncc2)nc2ccccc12)N1CCN(c2ccc(N3CCOCC3)nn2)CC1 ?
SF-1 act: 3; M1 antag: 0.35; M1 ag: 4.8*; RORA act: 13; M1 agonist conf: -22; M4 agonist ctr: -28

What do the screens show for `CCOC(=O)N1CCN(S(=O)(=O)c2cc(Br)cc3c2N(C(C)=O)C(C)C3)CC1` (stereo not given)?
SF-1 act: 4; M1 antag: 0.13; M1 ag: -0.035; RORA act: -15

What do the screens show for `CCC(=O)c1cc(F)c(N2CCN(C(=O)Cc3ccccc3)CC2)cc1C`?
SF-1 act: -7; S1P1 ag pot: 31; M1 antag: -1.2*; S1P3 ag: -1; M1 ag: 2.7*; RORA act: -6; M1 agonist conf: 2.7; M4 agonist ctr: -26

Results for COCCn1c(COc2ccccc2)nnc1SCC(N)=O ?
SF-1 act: 5; S1P1 ag pot: -28; M1 antag: 0.35; S1P3 ag: -1; M1 ag: -0.13; RORA act: -20

Results for COc1ccc(S(=O)(=O)N(CC(=O)N2CCOCC2)c2cc(Cl)ccc2OC)cc1OC ?
SF-1 act: 1; S1P1 ag pot: -3; M1 antag: -0.13; S1P3 ag: -1; M1 ag: 0.077; RORA act: 14

How did Cc1ccc(Cn2c(=O)c3c(nc4n3CCCN4Cc3ccccc3)n(C)c2=O)cc1 do in these assays?
SF-1 act: -19; S1P1 ag pot: -1; M1 antag: 0.83; S1P3 ag: -1; M1 ag: 0.39; RORA act: 8

How did COCCNC(=O)Cn1nc(C(F)(F)F)c(Cl)c1C do in these assays?
SF-1 act: -6; S1P1 ag pot: -6; M1 antag: -0.024; S1P3 ag: 0; M1 ag: 0.075; RORA act: -15

How did CCc1ccc(-c2nc(CSCC(=O)N3CCN(c4ncccn4)CC3)c(C)o2)cc1 do in these assays?
SF-1 act: -51; S1P1 ag pot: 23; M1 antag: -0.46; S1P3 ag: -1; M1 ag: 8.2*; RORA act: -48; M1 agonist conf: -15; M4 agonist ctr: inconclusive

How did CCOC(=O)c1cnc2c(-c3ccccc3)c(C)nn2c1N do in these assays?
SF-1 act: 15; M1 antag: 0.37; M1 ag: 0.84; RORA act: 15

How did CCn1cc(C(=O)Nc2ccc3c(c2)OCCO3)c2cc(OC)c(OC)cc2c1=O do in these assays?
SF-1 act: 6; S1P1 ag pot: -50; M1 antag: -0.0093; S1P3 ag: 0; M1 ag: 4.1*; RORA act: 9; M1 agonist conf: inconclusive; M4 agonist ctr: -47
